Results: ChEMBL document CHEMBL4152216, “Syntheses and anti-pancreatic cancer activities of rakicidin A analogues” (Eur J Med Chem, 2018)

Legend:
[1] = system: PANC-1; assay: Inhibition of cancer stem cell population of human PANC1 cells assessed as CD24+/CD44+/ESA+ cell population level at 0.15 uM after 48 hrs by flow cytometric analysis (reference value: 1.7%); assay type: functional; design: scale not given: the % may be the effect or the level left
[2] = system: PANC-1; assay: Cytotoxicity against human PANC1 cells after 72 hrs under hypoxic condition by MTT assay; assay type: functional, cell-based; details: PANC-1, 72 h
Method in brief: (§1)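 PANC-1, PATU8988T and ASPC-1 cells were grown in DMEM with 10% FBS at 37 °C and 5% CO2, then seeded at 4000 cells/well. Compounds were added at various concentrations after 6 h. Normoxic plates stayed at 37 °C, 5% CO2. Hypoxic plates went into a chamber purged 10 min with 5% CO2/1% O2/94% N2, sealed, at 37 °C. After 72 h, MTT was added for 4 h, formazan dissolved in DMSO and read at 570 nm. IC50 is the mean ± SD of three independent experiments.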

[3] = system: PANC-1; assay: Antitumor activity against human PANC1 cells xenografted in zebrafsh yolk assessed as tumor growth inhibition at 66.7 uM after 2 days by fluorescence microscopy; assay type: functional
Method in brief: (§2)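 About 300 PANC-1 cells were microinjected into the yolk of 2 dpf wild-type AB zebrafish, which were held at 35 °C to 3 dpf. Fish were then randomized to 6-well plates, 30 per well, and dosed once with compound at 0.005–50 µM. Gemcitabine 66.7 µM served as positive control and 10% aqueous castor oil as blank. After 2 days at 35 °C, 15 fish per group were imaged by fluorescence microscopy. Inhibition (%) = (1 − S(sample)/S(blank)) × 100, mean ± SEM, n = 15.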

[4] = system: PANC-1; assay: Selectivity index, ratio of IC50 against human PANC1 cells under normoxic condition to IC50 for human PANC1 cells under hypoxic condition; assay type: functional
Method in brief: (§3)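 Hypoxic selectivity index is IC50 (normoxia)/IC50 (hypoxia). Both IC50s come from the 72 h MTT assay in the same cell line, run under normoxia (37 °C, 5% CO2) or a sealed 1% O2/5% CO2/94% N2 chamber, each the mean of three independent experiments.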

[5] = system: PANC-1; assay: Cytotoxicity against human PANC1 cells after 72 hrs under normoxic condition by MTT assay; assay type: functional, cell-based; details: PANC-1, 72 h; method in brief: as §1
[6] = system: ASPC1; assay: Selectivity index, ratio of IC50 against human Aspc-1 cells under normoxic condition to IC50 for human Aspc-1 cells under hypoxic condition; assay type: functional; method in brief: as §3
[7] = system: PANC-1; assay: Increase in tumor initiating cell frequency in human PANC1 cells xenografted in BALB/c nude mouse at 0.5 uM measured after 7 days; assay type: cell-based; details: in vivo, 168 h
Method in brief: (§4)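 PANC-1 cells were treated in vitro with compound (ADR at 0.5 µM) for 48 h, collected, and injected subcutaneously at limiting cell doses into 5-week-old female BALB/c nude mice. Tumor formation rate was scored after 7 days. Tumor-initiating frequency was derived by limiting-dilution analysis with Poisson statistics against vehicle.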

[8] = molecular target: T1, Aldehyde dehydrogenase, mitochondrial (Homo sapiens) (UniProt P05091); assay: Inhibition of ALDH in human PANC1 cells assessed as aldefluor positive cells at 0.5 uM after 72 hrs in presence of DEAB by aldefluor assay (reference value: 0.455%); assay type: cell-based; design: scale not given: the % may be the effect or the level left
T1 sequence (whole entry): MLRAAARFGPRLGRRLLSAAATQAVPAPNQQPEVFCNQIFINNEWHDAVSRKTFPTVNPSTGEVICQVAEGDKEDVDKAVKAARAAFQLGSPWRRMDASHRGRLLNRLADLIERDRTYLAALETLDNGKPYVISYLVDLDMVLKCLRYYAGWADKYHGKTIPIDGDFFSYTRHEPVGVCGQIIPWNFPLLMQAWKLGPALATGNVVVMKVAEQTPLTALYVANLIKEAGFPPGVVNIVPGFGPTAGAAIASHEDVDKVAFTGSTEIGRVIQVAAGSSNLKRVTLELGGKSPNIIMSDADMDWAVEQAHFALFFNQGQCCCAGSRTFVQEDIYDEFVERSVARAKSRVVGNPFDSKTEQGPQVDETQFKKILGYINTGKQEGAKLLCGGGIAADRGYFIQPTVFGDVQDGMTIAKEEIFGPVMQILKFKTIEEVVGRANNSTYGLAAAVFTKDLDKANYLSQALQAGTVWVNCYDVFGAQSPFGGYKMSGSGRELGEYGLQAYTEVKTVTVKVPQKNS
Method in brief: (§5)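 PANC-1 cells were seeded at 5×10^4 cells/well and exposed after 6 h to compound (0.2 µM; ADR 0.5 µM) for 72 h. Living cells were suspended in assay buffer and incubated with Aldefluor substrate for 60 min at 37 °C. A parallel sample received substrate plus the ALDH inhibitor DEAB as negative control. Readout was percentage of ALDH+ cells, mean ± SEM, n = 3.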

[9] = system: ASPC1; assay: Cytotoxicity against human Aspc-1 cells after 72 hrs under hypoxic condition by MTT assay; assay type: functional, cell-based; details: ASPC1, 72 h; method in brief: as §1
[10] = system: ASPC1; assay: Cytotoxicity against human Aspc-1 cells after 72 hrs under normoxic condition by MTT assay; assay type: functional, cell-based; details: ASPC1, 72 h; method in brief: as §1
[11] = molecular target: T1, Aldehyde dehydrogenase, mitochondrial (Homo sapiens); assay: Inhibition of ALDH in human PANC1 cells assessed as aldefluor positive cells at 0.5 uM after 72 hrs by aldefluor assay (reference value: 12.5%); assay type: cell-based; design: scale not given: the % may be the effect or the level left; method in brief: as §5
[12] = system: PANC-1; assay: Antitumor activity against human PANC1 cells xenografted in zebrafsh yolk assessed as tumor growth inhibition at 0.005 uM after 2 days by fluorescence microscopy; assay type: functional; method in brief: as §2
[13] = system: PANC-1; assay: Antitumor activity against human PANC1 cells xenografted in zebrafsh yolk assessed as tumor growth inhibition at 0.5 uM after 2 days by fluorescence microscopy; assay type: functional; method in brief: as §2
[14] = system: PANC-1; assay: Antitumor activity against human PANC1 cells xenografted in zebrafsh yolk assessed as tumor growth inhibition at 5 uM after 2 days by fluorescence microscopy; assay type: functional; method in brief: as §2
[15] = system: Danio rerio; assay: Toxicity in zebrafish xenografted with human PANC1 cells at 50 uM after 2 days by fluorescence microscopy; assay type: organism-based; details: 48 h
[16] = system: PaTu 8988t; assay: Selectivity index, ratio of IC50 against human PA-TU-8988T cells under normoxic condition to IC50 for human PA-TU-8988T cells under hypoxic condition; assay type: functional; method in brief: as §3
[17] = system: PANC-1; assay: Antitumor activity against human PANC1 cells xenografted in zebrafsh yolk assessed as tumor growth inhibition at 0.05 uM after 2 days by fluorescence microscopy; assay type: functional; method in brief: as §2
[18] = system: PaTu 8988t; assay: Cytotoxicity against human PA-TU-8988T cells after 72 hrs under hypoxic condition by MTT assay; assay type: functional, cell-based; method in brief: as §1
[19] = system: PaTu 8988t; assay: Cytotoxicity against human PA-TU-8988T cells after 72 hrs under normoxic condition by MTT assay; assay type: functional, cell-based; method in brief: as §1
[20] = system: PANC-1; assay: Antitumor activity against human PANC1 cells xenografted in zebrafsh yolk assessed as tumor growth inhibition at 50 uM after 2 days by fluorescence microscopy; assay type: functional; method in brief: as §2
[21] = molecular target: T1, Aldehyde dehydrogenase, mitochondrial (Homo sapiens); assay: Inhibition of ALDH in human PANC1 cells assessed as aldefluor positive cells at 0.2 uM after 72 hrs in presence of DEAB by aldefluor assay (reference value: 0.455%); assay type: cell-based; design: scale not given: the % may be the effect or the level left; method in brief: as §5
[22] = molecular target: T1, Aldehyde dehydrogenase, mitochondrial (Homo sapiens); assay: Inhibition of ALDH in human PANC1 cells assessed as aldefluor positive cells at 0.2 uM after 72 hrs by aldefluor assay (reference value: 12.5%); assay type: cell-based; design: scale not given: the % may be the effect or the level left; method in brief: as §5
[23] = system: ASPC1; assay: Potency index, ratio of […] for rakicidin A to IC50 for test compound for cytotoxicity against human Aspc-1 cells after 72 hrs under hypoxic condition by MTT assay; assay type: functional
[24] = system: PANC-1; assay: Antitumor activity against human PANC1 cells xenografted in BALB/c nude mouse assessed as reduction in tumor initiating cell frequency at 0.1 to 0.25 uM measured after 7 days; assay type: functional; method in brief: as §4
[25] = system: PANC-1; assay: Inhibition of tumorsphere formation in human PANC1 cells assessed as reduction in number of tumor spheres at 0.25 uM after 7 days; assay type: functional
Method in brief: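 Tumorsphere formation: single-cell PANC-1 suspensions were plated in ultra-low-attachment wells at 2,000 cells/mL in Complete MammoCult medium, with compound at 0.25 µM. Tumorspheres were counted after 7 days. Three repeats, mean ± SEM.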

SMILES	Activity [1] [%]	IC50 [2] [µM]	Ratio IC50 [4]	IC50 [5] [µM]	Ratio IC50 [6]	IC50 [9] [µM]	IC50 [10] [µM]	TGI [12] [%]	TGI [13] [%]	TGI [14] [%]	Activity [15]	Ratio IC50 [16]	TGI [17] [%]	IC50 [18] [µM]	IC50 [19] [µM]	TGI [20] [%]	other results
Nc1ccn([C@@H]2O[C@H](CO)[C@@H](O)C2(F)F)c(=O)n1 [GEMCITABINE]	1.4	1.7	0.24	0.4	–	–	–	–	–	–	–	–	–	–	–	–	TGI [3]: 55%
COc1cccc2c1C(=O)c1c(O)c3c(c(O)c1C2=O)C[C@@](O)(C(=O)CO)C[C@@H]3O[C@H]1C[C@H](N)[C@H](O)[C@H](C)O1.Cl [DOXORUBICIN HYDROCHLORIDE]	8.9	1.7	0.29	0.48	0.78	2	1.6	–	–	–	–	–	–	–	–	–	fold change (FC) [7]: 1.6; Activity [8]: 0.964%; Activity [11]: 18.8%
C=C1/C=C/C(=O)N(C)CC(=O)NCC(=O)O[C@@H]([C@H](C)CCCCCCCCCCCCCC)[C@H](C)C(=O)N1	–	0.31	7.93	2.48	8.6	0.49	4.17	14	6	26	Non-Toxic	5.67	-2	0.44	2.47	47	–
C=C1/C=C/C(=O)N(C)CC(=O)N[C@@H](CC(=O)NC2CC2)C(=O)O[C@@H]([C@H](C)CCCCCCCCCCCCCC)[C@H](C)C(=O)N1	0.5	0.024	5.25	0.13	12.27	0.022	0.27	15	5	22	Non-Toxic	8.3	10	0.024	0.2	45	Activity [21]: 0.746%; Activity [22]: 5.84%; Ratio IC50 [23]: 4; fold change (FC) [24]: 19; fold change (FC) [25]: 8.7
